Source: ChEMBL document CHEMBL1143064, “Novel 9a-carbamoyl- and 9a-thiocarbamoyl-3-decladinosyl-6-hydroxy and 6-methoxy derivatives of 15-membered macrolides” (Bioorg Med Chem, 2007)
Converted amounts (≈) assume the structure as drawn.

Experiments:
Streptococcus pyogenes [1] = assay: Antibacterial activity against Streptococcus pyogenes-M after 24 hrs by microdilution method; assay type: functional
How it was run: (§1)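 Broth microdilution in Mueller–Hinton medium run on an automated liquid handler. Compounds dissolved in DMF (5 mg/ml stock) and tested in medium from 64 to 0.125 µg/ml. Plates incubated 24 h at 37 °C, then growth read as absorbance at 600 nm. MIC taken as the concentration giving 90% growth inhibition.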

Staphylococcus aureus [2] = assay: Antibacterial activity against Staphylococcus aureus-cMLS after 24 hrs by microdilution method; assay type: functional; how it was run: as §1
Streptococcus pyogenes [3] = assay: Antibacterial activity against Streptococcus pyogenes after 24 hrs by microdilution method; assay type: functional; how it was run: as §1
Streptococcus pneumoniae [4] = assay: Antibacterial activity against Streptococcus pneumoniae-M after 24 hrs by microdilution method; assay type: functional; how it was run: as §1
Saccharomyces cerevisiae = assay: Toxicity against Saccharomyces cerevisiae; assay type: organism-based; conditions: in vivo
How it was run: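 Yeast used as a surrogate for eukaryotic cell toxicity. Microdilution in Mueller–Hinton medium with compound from a DMF stock (5 mg/ml), final range 64 to 0.125 µg/ml. Incubated 24 h at 37 °C, with optical density read at 600 nm. MIC defined as the concentration inhibiting growth by 90%.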

Staphylococcus aureus [5] = assay: Antibacterial activity against Staphylococcus aureus-M after 24 hrs by microdilution method; assay type: functional; how it was run: as §1
Haemophilus influenzae = assay: Antibacterial activity against Haemophilus influenzae after 24 hrs by microdilution method; assay type: functional; how it was run: as §1
Streptococcus pneumoniae [6] = assay: Antibacterial activity against Streptococcus pneumoniae after 24 hrs by microdilution method; assay type: functional; how it was run: as §1

SMILES	MIC (Streptococcus pyogenes [1])	MIC (Staphylococcus aureus [2])	MIC (Streptococcus pyogenes [3])	MIC (Streptococcus pneumoniae [4])	Activity (Saccharomyces cerevisiae)	MIC (Staphylococcus aureus [5])	MIC (Haemophilus influenzae)	MIC (Streptococcus pneumoniae [6])
CC[C@H]1OC(=O)[C@H](C)[C@@H](OC(=O)Cc2ccc([N+](=O)[O-])cc2)[C@H](C)[C@@H](O[C@@H]2O[C@H](C)C[C@H](N(C)C)[C@H]2O)[C@](C)(O)C[C@@H](C)CN(C(=O)Nc2ccc(Cl)cc2Cl)[C@H](C)[C@@H](O)[C@]1(C)O	32 µg/mL (≈ 34.5 µM)	32 µg/mL (≈ 34.5 µM)	4 µg/mL (≈ 4.31 µM)	4 µg/mL (≈ 4.31 µM)	Non-toxic	32 µg/mL (≈ 34.5 µM)	32 µg/mL (≈ 34.5 µM)	2 µg/mL (≈ 2.16 µM)
CC[C@H]1OC(=O)[C@H](C)[C@@H](O)[C@H](C)[C@@H](O[C@@H]2O[C@H](C)C[C@H](N(C)C)[C@H]2O)[C@](C)(O)C[C@@H](C)CN(C(=S)NCc2ccccc2)[C@H](C)[C@@H](O)[C@]1(C)O	> 64 µg/mL	> 64 µg/mL	> 64 µg/mL	> 64 µg/mL	Non-toxic	> 64 µg/mL	> 64 µg/mL	> 64 µg/mL
CC[C@H]1OC(=O)[C@H](C)C(=O)[C@H](C)[C@@H](O[C@@H]2O[C@H](C)C[C@H](N(C)C)[C@H]2O)[C@](C)(OC)C[C@@H](C)CN(C(=O)NC(C)C)[C@H](C)[C@@H](O)[C@]1(C)O	> 64 µg/mL	> 64 µg/mL	16 µg/mL (≈ 23.7 µM)	> 64 µg/mL	Non-toxic	> 64 µg/mL	> 64 µg/mL	8 µg/mL (≈ 11.9 µM)
CC[C@H]1OC(=O)/C(C)=C\[C@H](C)[C@@H](O[C@@H]2O[C@H](C)C[C@H](N(C)C)[C@H]2O)[C@](C)(OC)C[C@@H](C)CN(C(=O)NC(C)C)[C@H](C)[C@@H](O)[C@]1(C)O	> 64 µg/mL	> 64 µg/mL	16 µg/mL (≈ 24.3 µM)	> 64 µg/mL	Non-toxic	> 64 µg/mL	> 64 µg/mL	8 µg/mL (≈ 12.2 µM)
CC[C@H]1OC(=O)[C@H](C)[C@@H](O)[C@H](C)[C@@H](O[C@@H]2O[C@H](C)C[C@H](N(C)C)[C@H]2O)[C@](C)(O)C[C@@H](C)CN(C(=O)NC(C)C)[C@H](C)[C@@H](O)[C@]1(C)O	> 64 µg/mL	> 64 µg/mL	> 64 µg/mL	> 64 µg/mL	Non-toxic	> 64 µg/mL	> 64 µg/mL	> 64 µg/mL
CC[C@H]1OC(=O)[C@H](C)[C@@H](O[C@H]2C[C@@](C)(OC)[C@@H](O)[C@H](C)O2)[C@H](C)[C@@H](O[C@@H]2O[C@H](C)C[C@H](N(C)C)[C@H]2O)[C@](C)(OC)C[C@@H](C)CN[C@H](C)[C@@H](O)[C@]1(C)O	16 µg/mL (≈ 21.4 µM)	> 64 µg/mL	1 µg/mL (≈ 1.34 µM)	16 µg/mL (≈ 21.4 µM)	Non-toxic	> 64 µg/mL	8 µg/mL (≈ 10.7 µM)	0.5 µg/mL (≈ 0.668 µM)
C=CCNC(=S)N1C[C@H](C)C[C@@](C)(O)[C@H](O[C@@H]2O[C@H](C)C[C@H](N(C)C)[C@H]2O)[C@@H](C)[C@H](O)[C@@H](C)C(=O)O[C@H](CC)[C@@](C)(O)[C@H](O)[C@H]1C	> 64 µg/mL	> 64 µg/mL	> 64 µg/mL	> 64 µg/mL	Non-toxic	> 64 µg/mL	> 64 µg/mL	> 64 µg/mL
CC[C@H]1OC(=O)[C@H](C)[C@@H](O)[C@H](C)[C@@H](O[C@@H]2O[C@H](C)C[C@H](N(C)C)[C@H]2O)[C@](C)(OC)C[C@@H](C)CN(C(=O)NC(C)C)[C@H](C)[C@@H](O)[C@]1(C)O	> 64 µg/mL	> 64 µg/mL	> 64 µg/mL	> 64 µg/mL	Non-toxic	> 64 µg/mL	> 64 µg/mL	32 µg/mL (≈ 47.3 µM)
CC[C@H]1OC(=O)[C@H](C)C2(O)O[C@@](C)(C[C@@H](C)CN(C(=O)NC(C)C)[C@H](C)[C@@H](O)[C@]1(C)O)[C@H](O[C@@H]1O[C@H](C)C[C@H](N(C)C)[C@H]1O)[C@H]2C	> 64 µg/mL	> 64 µg/mL	> 64 µg/mL	> 64 µg/mL	Non-toxic	> 64 µg/mL	> 64 µg/mL	> 64 µg/mL
CC[C@H]1OC(=O)[C@H](C)C2(O)O[C@@](C)(C[C@@H](C)CN(C(=O)Nc3ccc(Cl)cc3Cl)[C@H](C)[C@@H](O)[C@]1(C)O)[C@H](O[C@@H]1O[C@H](C)C[C@H](N(C)C)[C@H]1O)[C@H]2C	> 64 µg/mL	> 64 µg/mL	> 64 µg/mL	> 64 µg/mL	Non-toxic	> 64 µg/mL	> 64 µg/mL	> 64 µg/mL
CC[C@H]1OC(=O)[C@H](C)C(=O)[C@H](C)[C@@H](O[C@@H]2O[C@H](C)C[C@H](N(C)C)[C@H]2O)[C@](C)(OC)C[C@@H](C)CN(C(=O)Nc2ccc(Cl)cc2Cl)[C@H](C)[C@@H](O)[C@]1(C)O	> 64 µg/mL	> 64 µg/mL	16 µg/mL (≈ 20.6 µM)	8 µg/mL (≈ 10.3 µM)	Non-toxic	> 64 µg/mL	> 64 µg/mL	8 µg/mL (≈ 10.3 µM)
CC[C@H]1OC(=O)/C(C)=C\[C@H](C)[C@@H](O[C@@H]2O[C@H](C)C[C@H](N(C)C)[C@H]2O)[C@](C)(OC)C[C@@H](C)CN(C(=O)Nc2ccc(Cl)cc2Cl)[C@H](C)[C@@H](O)[C@]1(C)O	> 64 µg/mL	> 64 µg/mL	32 µg/mL (≈ 42.1 µM)	16 µg/mL (≈ 21 µM)	Non-toxic	> 64 µg/mL	> 64 µg/mL	8 µg/mL (≈ 10.5 µM)
CC[C@H]1OC(=O)[C@H](C)C2O[C@@](C)(C[C@@H](C)CN(C(=O)NC(C)C)[C@H](C)[C@@H](O)[C@]1(C)O)[C@H](O[C@@H]1O[C@H](C)C[C@H](N(C)C)[C@H]1O)[C@H]2C	> 64 µg/mL	> 64 µg/mL	> 64 µg/mL	> 64 µg/mL	Non-toxic	> 64 µg/mL	> 64 µg/mL	> 64 µg/mL
CC[C@H]1OC(=O)[C@H](C)[C@@H](O)[C@H](C)[C@@H](O[C@@H]2O[C@H](C)C[C@H](N(C)C)[C@H]2O)[C@](C)(O)C[C@@H](C)CN(C(=O)Nc2ccc(Cl)cc2Cl)[C@H](C)[C@@H](O)[C@]1(C)O	> 64 µg/mL	> 64 µg/mL	> 64 µg/mL	> 64 µg/mL	Non-toxic	> 64 µg/mL	> 64 µg/mL	> 64 µg/mL
CC[C@H]1OC(=O)[C@H](C)[C@@H](O)[C@H](C)[C@@H](O[C@@H]2O[C@H](C)C[C@H](N(C)C)[C@H]2O)[C@](C)(OC)C[C@@H](C)CN(C(=O)Nc2ccc(Cl)cc2Cl)[C@H](C)[C@@H](O)[C@]1(C)O	> 64 µg/mL	> 64 µg/mL	> 64 µg/mL	> 64 µg/mL	Non-toxic	> 64 µg/mL	> 64 µg/mL	> 64 µg/mL
CC[C@H]1OC(=O)[C@H](C)C2O[C@@](C)(C[C@@H](C)CN(C(=O)Nc3ccc(Cl)cc3Cl)[C@H](C)[C@@H](O)[C@]1(C)O)[C@H](O[C@@H]1O[C@H](C)C[C@H](N(C)C)[C@H]1O)[C@H]2C	> 64 µg/mL	> 64 µg/mL	> 64 µg/mL	> 64 µg/mL	Non-toxic	> 64 µg/mL	> 64 µg/mL	> 64 µg/mL
CC[C@H]1OC(=O)[C@H](C)[C@@H](O[C@H]2C[C@@](C)(OC)[C@@H](O)[C@H](C)O2)[C@H](C)[C@@H](O[C@@H]2O[C@H](C)C[C@H](N(C)C)[C@H]2O)[C@](C)(O)C[C@@H](C)C(=O)[C@H](C)[C@@H](O)[C@]1(C)O [ERYTHROMYCIN]	8 µg/mL (≈ 10.9 µM)	> 64 µg/mL	0.125 µg/mL (≈ 0.17 µM)	8 µg/mL (≈ 10.9 µM)	–	> 64 µg/mL	4 µg/mL (≈ 5.45 µM)	0.125 µg/mL (≈ 0.17 µM)
